# Experimental data as given in ChEMBL document CHEMBL4229396, “Synthesis, structure and bioactivity of primary sulfamate-containing natural products” (Bioorg Med Chem Lett, 2018).
# pKi: −log10 of the molar value.
# Key:
# [1] = target: Carbonic anhydrase 9 (Homo sapiens, UniProt Q16790); assay: Inhibition of recombinant human CA9 expressed in Escherichia coli assessed as reduction in CO2 hydration by stopped flow assay
# In short: (§1)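 Stopped-flow assay following the CA-catalysed hydration of CO2 (the physiological reaction); Ki values from three determinations, errors within ±5% of the reported value.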
# [2] = tested on: Escherichia coli; assay: Antibacterial activity against Escherichia coli ATCC 25922 at 20 uM relative to control; format: functional
# In short: (§2)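 Screened by CO-ADD at a single concentration of 20 µM; growth inhibition above 50% at this concentration was classed as a hit. Strains and sources are given in Supplementary Information.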
# [3] = Cytotoxicity against HEK293 cells; format: cell-based; settings: human
# [4] = target: Carbonic anhydrase 2 (Homo sapiens, UniProt P00918); assay: Inhibition of recombinant human CA2 expressed in Escherichia coli assessed as reduction in CO2 hydration by stopped flow assay; in short: as §1
# [5] = tested on: Staphylococcus aureus; assay: Antibacterial activity against Staphylococcus aureus ATCC 43300 at 20 uM relative to control; format: functional; in short: as §2
# [6] = tested on: Pseudomonas aeruginosa; assay: Antibacterial activity against Pseudomonas aeruginosa ATCC 27853 at 20 uM relative to control; format: functional; in short: as §2
# [7] = tested on: Staphylococcus aureus; assay: Antibacterial activity against Staphylococcus aureus ATCC 43300; format: functional
# [8] = tested on: Acinetobacter baumannii; assay: Antibacterial activity against Acinetobacter baumannii ATCC 19606 at 20 uM relative to control; format: functional, ATCC 19606 = CIP 70.34 = JCM 6841; in short: as §2
# [9] = tested on: Escherichia coli; assay: Antibacterial activity against Escherichia coli ATCC 25922; format: functional
# [10] = tested on: Cryptococcus neoformans; assay: Antifungal activity against Cryptococcus neoformans var. grubii H99 ATCC 208821 at 20 uM by resazurin dye based assay relative to control; format: functional; in short: as §2
# [11] = target: Carbonic anhydrase 4 (Homo sapiens, UniProt P22748); assay: Inhibition of recombinant human CA4 expressed in Escherichia coli assessed as reduction in CO2 hydration by stopped flow assay; in short: as §1
# Sequence of Carbonic anhydrase 4 (P22748 whole entry): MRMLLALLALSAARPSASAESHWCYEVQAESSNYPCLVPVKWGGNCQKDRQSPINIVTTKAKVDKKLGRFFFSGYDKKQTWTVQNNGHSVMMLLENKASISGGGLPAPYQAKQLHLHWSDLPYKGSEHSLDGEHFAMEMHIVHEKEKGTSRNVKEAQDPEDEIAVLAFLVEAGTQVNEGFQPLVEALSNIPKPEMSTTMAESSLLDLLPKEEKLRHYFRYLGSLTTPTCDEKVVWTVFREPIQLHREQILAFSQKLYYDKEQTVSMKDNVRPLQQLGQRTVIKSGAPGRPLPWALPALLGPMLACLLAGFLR
# [12] = tested on: Candida albicans; assay: Antifungal activity against Candida albicans ATCC 90028 at 20 uM by resazurin dye based assay relative to control; format: functional; in short: as §2
# [13] = target: Carbonic anhydrase 1 (Homo sapiens, UniProt P00915); assay: Inhibition of recombinant human CA1 expressed in Escherichia coli assessed as reduction in CO2 hydration by stopped flow assay; in short: as §1
# Sequence of Carbonic anhydrase 1 (P00915 whole entry): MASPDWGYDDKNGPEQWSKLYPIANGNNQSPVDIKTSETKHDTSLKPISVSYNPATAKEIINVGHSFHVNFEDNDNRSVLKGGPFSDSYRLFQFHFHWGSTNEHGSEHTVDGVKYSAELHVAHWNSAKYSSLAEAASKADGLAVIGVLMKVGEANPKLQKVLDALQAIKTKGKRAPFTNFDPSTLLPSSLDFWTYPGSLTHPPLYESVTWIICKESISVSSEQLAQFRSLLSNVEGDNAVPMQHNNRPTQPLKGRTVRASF
# [14] = tested on: Klebsiella pneumoniae; assay: Antibacterial activity against Klebsiella pneumoniae ATCC 700603 at 20 uM relative to control; format: functional; in short: as §2
pKi [1],pKi [4],MIC [7] [µM],MIC [9] [µM],pKi [11],pKi [13],Structure (SMILES),Activity [2],CC50 [3] [nM],Activity [5],Activity [6],Activity [8],Activity [10],Activity [12],Activity [14]
5.51,5.47,10,> 20,5.35,5.20,Nc1ncnc2c1ncn2[C@@H]1O[C@H](COS(N)(=O)=O)[C@@H](O)[C@H]1O,<=50%,800,>50%,<=50%,<=50%,<=50%,<=50%,<=50%
6.84,7.19,> 20,5,6.63,6.78,Nc1nc(Cl)nc2c1ncn2[C@@H]1O[C@H](COS(N)(=O)=O)[C@@H](O)[C@H]1O,>50%,< 150,<=50%,<=50%,<=50%,<=50%,<=50%,<=50%
